Measurements as given in article PMC7004521 (Cancer Science, 2019).

Assay: Adverse events suspected to be study drug related, phase 1 study
Type: in vivo, human
Details: for Peripheral edema, all grades / Peripheral edema, grade 3/4 / Pyrexia, all grades / Pyrexia, grade 3/4 / Stomatitis, all grades / Stomatitis, grade 3/4 / Thrombocytopenia, all grades / Thrombocytopenia, grade 3/4 / Total protein decreased, all grades / Total protein decreased, grade 3/4 / Upper abdominal pain, all grades / Upper abdominal pain, grade 3/4 / Vomiting, all grades / Vomiting, grade 3/4 / ALT increased, all grades / ALT increased, grade 3/4 / AST increased, all grades / Amylase increased, all grades / Amylase increased, grade 3/4 / Asthenia, all grades / Asthenia, grade 3/4 / Blood bilirubin increased, all grades / Blood bilirubin increased, grade 3/4 / Blood creatinine increased, all grades / Blood creatinine increased, grade 3/4 / Constipation, all grades / Constipation, grade 3/4 / Decreased appetite, all grades / Decreased appetite, grade 3/4 / Diarrhea, all grades / Diarrhea, grade 3/4 / Dizziness, all grades / Dizziness, grade 3/4 / Dyspepsia, all grades / Dyspepsia, grade 3/4 / Fatigue, all grades / Fatigue, grade 3/4 / Headache, all grades / Headache, grade 3/4 / Hypoalbuminemia, all grades / Hypoalbuminemia, grade 3/4 / Lipase increased, all grades / Lipase increased, grade 3/4 / Localized edema, all grades / Localized edema, grade 3/4 / Maculo‐papular rash, all grades / Maculo‐papular rash, grade 3/4 / Myalgia, all grades / Myalgia, grade 3/4 / Nausea, all grades / Nausea, grade 3/4 / Odynophagia, all grades / Odynophagia, grade 3/4: drug-related
In short: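 Adult patients with advanced solid tumours and confirmed MET dysregulation took oral capsules twice daily from 100 up to 600 mg in escalation, or 400 mg bid tablets, in 28-day cycles. Expansion was 600 mg bid capsules, with a switch to 400 mg bid tablets allowed. Patients were included if they had ≥1 dose and ≥1 valid post-baseline safety assessment. Events were graded by CTCAE v4.0.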

[1] = expansion RP2D gastric cancer n=9

CNC(=O)c1ccc(-c2cnc3ncc(Cc4ccc5ncccc5c4)n3n2)cc1F [capmatinib]
Peripheral edema, all grades (expansion RP2D HCC n=11): 3 (27) n (%) | Peripheral edema, grade 3/4 (expansion RP2D HCC n=11): 0 n (%) | Pyrexia, all grades (expansion RP2D HCC n=11): 0 n (%) | Pyrexia, grade 3/4 (expansion RP2D HCC n=11): 0 n (%) | Stomatitis, all grades (expansion RP2D HCC n=11): 0 n (%) | Stomatitis, grade 3/4 (expansion RP2D HCC n=11): 0 n (%) | Thrombocytopenia, all grades (expansion RP2D HCC n=11): 1 (9) n (%) | Thrombocytopenia, grade 3/4 (expansion RP2D HCC n=11): 0 n (%) | Total protein decreased, all grades (expansion RP2D HCC n=11): 0 n (%) | Total protein decreased, grade 3/4 (expansion RP2D HCC n=11): 0 n (%) | Upper abdominal pain, all grades (expansion RP2D HCC n=11): 0 n (%) | Upper abdominal pain, grade 3/4 (expansion RP2D HCC n=11): 0 n (%) | Vomiting, all grades (expansion RP2D HCC n=11): 3 (27) n (%) | Vomiting, grade 3/4 (expansion RP2D HCC n=11): 1 (9) n (%) | ALT increased, all grades [1]: 1 (11) n (%) | ALT increased, grade 3/4 [1]: 1 (11) n (%) | AST increased, all grades [1]: 1 (11) n (%) | Amylase increased, all grades [1]: 0 n (%) | Amylase increased, grade 3/4 [1]: 0 n (%) | Asthenia, all grades [1]: 0 n (%) | Asthenia, grade 3/4 [1]: 0 n (%) | Blood bilirubin increased, all grades [1]: 0 n (%) | Blood bilirubin increased, grade 3/4 [1]: 0 n (%) | Blood creatinine increased, all grades [1]: 0 n (%) | Blood creatinine increased, grade 3/4 [1]: 0 n (%) | Constipation, all grades [1]: 0 n (%) | Constipation, grade 3/4 [1]: 0 n (%) | Decreased appetite, all grades [1]: 0 n (%) | Decreased appetite, grade 3/4 [1]: 0 n (%) | Diarrhea, all grades [1]: 0 n (%) | Diarrhea, grade 3/4 [1]: 0 n (%) | Dizziness, all grades [1]: 0 n (%) | Dizziness, grade 3/4 [1]: 0 n (%) | Dyspepsia, all grades [1]: 0 n (%) | Dyspepsia, grade 3/4 [1]: 0 n (%) | Fatigue, all grades [1]: 3 (33) n (%) | Fatigue, grade 3/4 [1]: 1 (11) n (%) | Headache, all grades [1]: 1 (11) n (%) | Headache, grade 3/4 [1]: 0 n (%) | Hypoalbuminemia, all grades [1]: 0 n (%) | Hypoalbuminemia, grade 3/4 [1]: 0 n (%) | Lipase increased, all grades [1]: 0 n (%) | Lipase increased, grade 3/4 [1]: 0 n (%) | Localized edema, all grades [1]: 0 n (%) | Localized edema, grade 3/4 [1]: 0 n (%) | Maculo‐papular rash, all grades [1]: 0 n (%) | Maculo‐papular rash, grade 3/4 [1]: 0 n (%) | Myalgia, all grades [1]: 0 n (%) | Myalgia, grade 3/4 [1]: 0 n (%) | Nausea, all grades [1]: 0 n (%) | Nausea, grade 3/4 [1]: 0 n (%) | Odynophagia, all grades [1]: 0 n (%) | Odynophagia, grade 3/4 [1]: 0 n (%) | Peripheral edema, all grades [1]: 3 (33) n (%) | Peripheral edema, grade 3/4 [1]: 0 n (%) | Pyrexia, all grades [1]: 0 n (%) | Pyrexia, grade 3/4 [1]: 0 n (%) | Stomatitis, all grades [1]: 0 n (%) | Stomatitis, grade 3/4 [1]: 0 n (%) | Thrombocytopenia, all grades [1]: 1 (11) n (%) | Thrombocytopenia, grade 3/4 [1]: 1 (11) n (%) | Total protein decreased, all grades [1]: 0 n (%) | Total protein decreased, grade 3/4 [1]: 0 n (%) | Upper abdominal pain, all grades [1]: 0 n (%) | Upper abdominal pain, grade 3/4 [1]: 0 n (%) | Vomiting, all grades [1]: 0 n (%) | Vomiting, grade 3/4 [1]: 0 n (%) | ALT increased, all grades (expansion RP2D other n=18): 1 (6) n (%) | ALT increased, grade 3/4 (expansion RP2D other n=18): 1 (6) n (%) | AST increased, all grades (expansion RP2D other n=18): 2 (11) n (%) | Amylase increased, all grades (expansion RP2D other n=18): 0 n (%) | Amylase increased, grade 3/4 (expansion RP2D other n=18): 0 n (%) | Asthenia, all grades (expansion RP2D other n=18): 1 (6) n (%) | Asthenia, grade 3/4 (expansion RP2D other n=18): 0 n (%) | Blood bilirubin increased, all grades (expansion RP2D other n=18): 0 n (%) | Blood bilirubin increased, grade 3/4 (expansion RP2D other n=18): 0 n (%) | Blood creatinine increased, all grades (expansion RP2D other n=18): 1 (6) n (%) | Blood creatinine increased, grade 3/4 (expansion RP2D other n=18): 0 n (%) | Constipation, all grades (expansion RP2D other n=18): 1 (6) n (%) | Constipation, grade 3/4 (expansion RP2D other n=18): 0 n (%) | Decreased appetite, all grades (expansion RP2D other n=18): 2 (11) n (%) | Decreased appetite, grade 3/4 (expansion RP2D other n=18): 0 n (%) | Diarrhea, all grades (expansion RP2D other n=18): 3 (17) n (%) | Diarrhea, grade 3/4 (expansion RP2D other n=18): 0 n (%) | Dizziness, all grades (expansion RP2D other n=18): 1 (6) n (%) | Dizziness, grade 3/4 (expansion RP2D other n=18): 0 n (%) | Dyspepsia, all grades (expansion RP2D other n=18): 2 (11) n (%) | Dyspepsia, grade 3/4 (expansion RP2D other n=18): 0 n (%) | Fatigue, all grades (expansion RP2D other n=18): 3 (17) n (%) | Fatigue, grade 3/4 (expansion RP2D other n=18): 0 n (%) | Headache, all grades (expansion RP2D other n=18): 0 n (%) | Headache, grade 3/4 (expansion RP2D other n=18): 0 n (%) | Hypoalbuminemia, all grades (expansion RP2D other n=18): 1 (6) n (%) | Hypoalbuminemia, grade 3/4 (expansion RP2D other n=18): 0 n (%) | Lipase increased, all grades (expansion RP2D other n=18): 1 (6) n (%) | Lipase increased, grade 3/4 (expansion RP2D other n=18): 0 n (%) | Localized edema, all grades (expansion RP2D other n=18): 2 (11) n (%) | Localized edema, grade 3/4 (expansion RP2D other n=18): 0 n (%) | Maculo‐papular rash, all grades (expansion RP2D other n=18): 2 (11) n (%) | Maculo‐papular rash, grade 3/4 (expansion RP2D other n=18): 0 n (%) | Myalgia, all grades (expansion RP2D other n=18): 2 (11) n (%) | Myalgia, grade 3/4 (expansion RP2D other n=18): 0 n (%) | Nausea, all grades (expansion RP2D other n=18): 6 (33) n (%) | Nausea, grade 3/4 (expansion RP2D other n=18): 0 n (%) | Odynophagia, all grades (expansion RP2D other n=18): 0 n (%) | Odynophagia, grade 3/4 (expansion RP2D other n=18): 0 n (%) | Peripheral edema, all grades (expansion RP2D other n=18): 4 (22) n (%) | Peripheral edema, grade 3/4 (expansion RP2D other n=18): 0 n (%) | Pyrexia, all grades (expansion RP2D other n=18): 0 n (%) | Pyrexia, grade 3/4 (expansion RP2D other n=18): 0 n (%) | Stomatitis, all grades (expansion RP2D other n=18): 1 (6) n (%) | Stomatitis, grade 3/4 (expansion RP2D other n=18): 0 n (%) | Thrombocytopenia, all grades (expansion RP2D other n=18): 0 n (%) | Thrombocytopenia, grade 3/4 (expansion RP2D other n=18): 0 n (%) | Total protein decreased, all grades (expansion RP2D other n=18): 0 n (%) | Total protein decreased, grade 3/4 (expansion RP2D other n=18): 0 n (%) | Upper abdominal pain, all grades (expansion RP2D other n=18): 0 n (%) | Upper abdominal pain, grade 3/4 (expansion RP2D other n=18): 0 n (%) | Vomiting, all grades (expansion RP2D other n=18): 4 (22) n (%) | Vomiting, grade 3/4 (expansion RP2D other n=18): 0 n (%) | lipase increase, grade 3 or 4 (suspected study drug‐related, dose‐expansion cohorts): 5%
